# Measurements: ChEMBL document CHEMBL1255250, “Microbicidal properties and cytocidal selectivity of rhesus macaque theta defensins” (Antimicrob Agents Chemother, 2008)
# Active and inactive are the calls of the source. No cut-off for these calls is given here. Where a SMILES comes first, the peptide text is derived from it. Bridges are numbered along the chain shown (N, C = ends).
# Columns and labels:
# Staphylococcus aureus [1] = experiment: Microbicidal activity against Staphylococcus aureus 502a at 5 ug/ml in presence of <= 80 mM NaCl; format: functional, organism-based
# Outline: (§1)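 S. aureus in log phase was incubated with 5 μg/ml peptide in 10 mM PIPES, pH 7.4, containing increasing NaCl for 2 h at 37°C. Killing was determined by colony counting and expressed as a percentage of killing in buffer alone.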
# [2] = target: Beta-galactosidase (Escherichia coli) (UniProt Q8VNN2); experiment: Inhibition of Escherichia coli ML35 Beta-galactosidase assessed as inhibition of o-nitrophenyl-beta-d-galactopyranoside hydrolysis at 4 ug/ml
# Sequence of Beta-galactosidase (Escherichia coli) (Q8VNN2 whole entry, looked up): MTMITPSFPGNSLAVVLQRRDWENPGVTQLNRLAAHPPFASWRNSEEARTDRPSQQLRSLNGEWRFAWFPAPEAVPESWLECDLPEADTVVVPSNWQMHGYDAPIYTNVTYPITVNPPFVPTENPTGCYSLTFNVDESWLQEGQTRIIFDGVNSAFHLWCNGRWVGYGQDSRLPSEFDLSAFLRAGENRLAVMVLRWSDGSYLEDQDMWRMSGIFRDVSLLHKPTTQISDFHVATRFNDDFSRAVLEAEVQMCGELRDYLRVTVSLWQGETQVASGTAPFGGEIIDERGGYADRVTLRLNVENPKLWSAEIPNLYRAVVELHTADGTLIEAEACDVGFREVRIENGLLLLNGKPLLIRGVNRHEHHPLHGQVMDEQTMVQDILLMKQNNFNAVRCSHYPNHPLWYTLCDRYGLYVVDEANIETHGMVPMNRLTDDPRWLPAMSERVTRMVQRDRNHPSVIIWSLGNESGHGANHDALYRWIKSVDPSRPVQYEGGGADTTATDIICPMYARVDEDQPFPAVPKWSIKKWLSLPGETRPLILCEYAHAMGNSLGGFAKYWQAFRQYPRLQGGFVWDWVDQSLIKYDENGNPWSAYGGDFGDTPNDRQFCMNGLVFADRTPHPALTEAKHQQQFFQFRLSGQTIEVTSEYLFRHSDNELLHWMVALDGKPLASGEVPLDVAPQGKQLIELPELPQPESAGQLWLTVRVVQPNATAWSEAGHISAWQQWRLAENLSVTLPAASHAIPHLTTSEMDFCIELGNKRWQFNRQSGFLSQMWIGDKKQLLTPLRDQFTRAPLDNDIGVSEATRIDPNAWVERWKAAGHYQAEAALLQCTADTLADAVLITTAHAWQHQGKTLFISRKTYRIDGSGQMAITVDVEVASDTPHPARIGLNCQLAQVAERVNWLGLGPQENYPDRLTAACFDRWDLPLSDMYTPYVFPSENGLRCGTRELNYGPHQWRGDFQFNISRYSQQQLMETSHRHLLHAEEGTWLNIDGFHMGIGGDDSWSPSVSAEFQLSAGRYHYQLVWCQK
# Escherichia coli [3] = experiment: Microbicidal activity against Escherichia coli ML35 assessed as induction of cytoplasmic membrane permeabilization at 1 ug/ml; format: functional, organism-based
# Outline: (§2)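 Log-phase E. coli ML35 (1–2 × 10^6 CFU/ml) was incubated with peptide (0–8 μg/ml final) in 10 mM PIPES, pH 7.4, containing 3 mM ONPG. ONPG hydrolysis was followed at 405 nm for 60 min. The rate was taken as the highest kinetic slope and corrected for peptide inhibition of β-galactosidase measured cell-free.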
# [4] = Inhibition of beta-galactosidase in cell-free system assessed as inhibition of o-nitrophenyl-beta-d-galactopyranoside hydrolysis
# Escherichia coli [5] = experiment: Microbicidal activity against Escherichia coli ML35 in presence of 0.8 mM Magnesium ions; format: functional, organism-based
# Outline: (§3)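 Log-phase E. coli ML35 or C. albicans was incubated with increasing peptide concentrations in 10 mM PIPES, pH 7.4. The buffer contained 1.2 mM CaCl2 and 0.8 mM MgCl2, or no added divalent salts. Incubation was 2 h at 37°C, and survivors were counted as colonies.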
# Staphylococcus aureus [6] = experiment: Microbicidal activity against Staphylococcus aureus 502a using 10 mM Tris-HCl buffer in presence of 154 mM NaCl; format: functional, organism-based
# Outline: (§4)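 Log-phase S. aureus was exposed to increasing peptide concentrations for 2 h at 37°C. Buffer was 10 mM PIPES, Tris-HCl or sodium phosphate, pH 7.4, with or without 154 mM NaCl. Killing was read by colony counting.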
# Candida albicans [7] = experiment: Microbicidal activity against Candida albicans 16820 in presence of 0.8 mM Magnesium ions; format: functional, organism-based; outline: as §3
# Escherichia coli [8] = experiment: Microbicidal activity against Escherichia coli ML35 at 16 ug/ml in presence of 10% heat-inactivated human serum; format: functional, organism-based
# Outline: (§5)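 Human serum was heat-inactivated at 55°C for 30 min and clarified by centrifugation. E. coli was then exposed to a dose series of peptide in 10 mM PIPES, pH 7.4, with 10% of this serum. Killing was counted as colonies and expressed relative to incubations without serum.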
# Staphylococcus aureus [9] = experiment: Microbicidal activity against Staphylococcus aureus 502a at 0.5 to 2 ug/ml in presence of 10% human serum; format: functional, organism-based
# Outline: (§6)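 S. aureus was incubated with a dose series of peptide in 10 mM PIPES, pH 7.4, containing 10% normal human serum. Bacterial killing was determined by colony counting and expressed as a percentage of killing in incubations lacking serum.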
# Escherichia coli [10] = experiment: Microbicidal activity against Escherichia coli ML35 at <=8 ug/ml in presence of 10% heat-inactivated human serum; format: functional, organism-based; outline: as §5
# Staphylococcus aureus [11] = experiment: Microbicidal activity against Staphylococcus aureus 502a using 10 mM PIPES buffer in presence of 154 mM NaCl; format: functional, organism-based; outline: as §4
# Staphylococcus aureus [12] = experiment: Microbicidal activity against Staphylococcus aureus 502a in presence of 0.8 mM Magnesium ions; format: functional, organism-based
# Staphylococcus aureus [13] = experiment: Microbicidal activity against Staphylococcus aureus 502a in presence of 1.2 mM Calcium ions; format: functional, organism-based
# Candida albicans [14] = experiment: Microbicidal activity against Candida albicans 16820 in presence of 1.2 mM Calcium ions; format: functional, organism-based; outline: as §3
# Staphylococcus aureus [15] = experiment: Microbicidal activity against Staphylococcus aureus 502a using 10 mM sodium phosphate buffer in presence of 154 mM NaCl; format: functional, organism-based; outline: as §4
# Candida albicans [16] = experiment: Microbicidal activity against Candida albicans 16820 using PIPES buffer in presence of NaCl; format: functional, organism-based
# Outline: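 Log-phase C. albicans was incubated with peptide in 10 mM PIPES, pH 7.4, supplemented with NaCl, for 2 h at 37°C. Survivors were plated on Sabouraud dextrose agar and counted after 18–24 h at 37°C.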
# Staphylococcus aureus [17] = experiment: Microbicidal activity against Staphylococcus aureus 502a at >= 2 ug/ml in presence of 10% human serum; format: functional, organism-based; outline: as §6
# Staphylococcus aureus [18] = experiment: Microbicidal activity against Staphylococcus aureus 502a at 5 ug/ml in presence of 160 mM NaCl; format: functional, organism-based; outline: as §1
# Escherichia coli [19] = experiment: Microbicidal activity against Escherichia coli ML35 in presence of 1.2 mM Calcium ions; format: functional, organism-based; outline: as §3
# [20] = Selectivity index, ratio of MMC for Staphylococcus aureus 502a to hemolytic activity for human erythrocytes
# [21] = Toxicity in human Erythrocyte assessed as hemolysis at 100 ug/ml in presence of 10% serum; format: cell-based
# Outline: (§7)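 Erythrocytes from EDTA-anticoagulated human donor blood were washed in PBS or PiBS containing 4 mM EDTA, then resuspended without EDTA at 2% (vol/vol). Cells were incubated with peptide (0.3–100 μg/ml final) for 1 h at 37°C, with or without 10% autologous serum. Supernatant A405 was expressed relative to 1% Nonidet P-40 lysis.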
# Candida albicans [22] = experiment: Microbicidal activity against Candida albicans 16820 assessed as log reduction in microbial count at 10 ug/ml using PIPES buffer
# Candida albicans [23] = experiment: Microbicidal activity against Candida albicans 16820; format: functional
# Outline: (§8)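 Log-phase organisms (1–2 × 10^6 CFU/ml) were exposed to serially diluted peptide (0.05–10.0 μg/ml final) in 10 mM PIPES, pH 7.4, with 5 mM glucose for 2 h at 37°C. Aliquots were serially diluted 1:10 to 1:10^6 in Trypticase soy or Sabouraud broth and grown 24–48 h at 37°C. MMC was the lowest concentration giving 99.9% viability loss in at least two experiments.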
# [24] = Toxicity in human Erythrocyte assessed as concentration required to achieve 3% hemolysis; format: cell-based
# Staphylococcus aureus [25] = experiment: Microbicidal activity against Staphylococcus aureus 502a; format: functional; outline: as §8
# [26] = target: Beta-galactosidase (Escherichia coli) (UniProt Q8VNN2); experiment: Inhibition of Escherichia coli ML35 beta-galactosidase assessed as inhibition of o-nitrophenyl-beta-d-galactopyranoside hydrolysis at 1 ug/ml after 60 mins; outline: as §2
# [27] = target: Beta-galactosidase (Escherichia coli) (UniProt Q8VNN2); experiment: Inhibition of Escherichia coli ML35 Beta-galactosidase assessed as hydrolysis of o-nitrophenyl-beta-d-galactopyranoside at 2 ug/ml
# [28] = Toxicity in human Erythrocyte assessed as hemolysis at 100 ug/ml; format: cell-based; outline: as §7
# Escherichia coli [29] = experiment: Microbicidal activity against Escherichia coli ML35; format: functional; outline: as §8
SMILES,Activity (Staphylococcus aureus [1]),inhibition [2] [%],Activity (Escherichia coli [3]),inhibition [4],Activity (Escherichia coli [5]),Activity (Staphylococcus aureus [6]),Activity (Candida albicans [7]),Activity (Escherichia coli [8]),Activity (Staphylococcus aureus [9]),Activity (Escherichia coli [10]),Activity (Staphylococcus aureus [11]),Activity (Staphylococcus aureus [12]),Activity (Staphylococcus aureus [13]),Activity (Candida albicans [14]),Activity (Staphylococcus aureus [15]),Activity (Candida albicans [16]),Activity (Staphylococcus aureus [17]),Activity (Staphylococcus aureus [18]),Activity (Escherichia coli [19]),Selectivity Index [20],further results
CC[C@H](C)[C@@H]1NC(=O)[C@@H]2CSSC[C@H](NC(=O)[C@H](CCCNC(=N)N)NC(=O)[C@@H]3CSSC[C@H](NC1=O)C(=O)N[C@@H]([C@H](C)O)C(=O)N[C@@H](CCCNC(=N)N)C(=O)NCC(=O)N[C@H](Cc1ccccc1)C(=O)N3)C(=O)N[C@@H](CC(C)C)C(=O)N[C@@H]1CSSC[C@@H](NC(=O)[C@H](C(C)C)NC(=O)CNC(=O)[C@H](CCCNC(=N)N)NC(=O)[C@H](CCCNC(=N)N)NC1=O)C(=O)N[C@@H](CCCNC(=N)N)C(=O)N2,Active,36,Active,Dose-dependent effect,Active,Active,inactive,Active,inactive,inactive,Active,Active,Active,inactive,Active,inactive,Active,inactive,Active,–,–
"CC[C@H](C)[C@@H]1NC(=O)C2CSSCC(NC(=O)[C@H](CCCNC(=N)N)NC(=O)[C@@H]3CSSC[C@H](NC1=O)C(=O)N[C@@H]([C@@H](C)O)C(=O)N[C@@H](CCCNC(=N)N)C(=O)NCC(=O)N[C@@H](Cc1ccccc1)C(=O)N3)C(=O)N[C@@H]([C@@H](C)CC)C(=O)N[C@H]1CSSC[C@H](NC(=O)[C@H](Cc3ccccc3)NC(=O)CNC(=O)[C@H](CCCNC(=N)N)NC(=O)[C@H]([C@@H](C)O)NC1=O)C(=O)N[C@@H](CCCNC(=N)N)C(=O)N2 (single isomer, unassigned)",Active,–,inactive,–,Active,–,inactive,Active,inactive,inactive,inactive,Active,Active,inactive,inactive,inactive,Active,inactive,Active,14,Activity [21]: Non-toxic; FC (Candida albicans [22]): >3; MMC (Candida albicans [23]): 3 µg/mL; Activity [24]: 21 µg/mL; MMC (Staphylococcus aureus [25]): 1.5 µg/mL; inhibition [26]: Active; inhibition [27]: 78%; Activity [28]: Non-toxic; MMC (Escherichia coli [29]): 2.3 µg/mL
"CC(C)C[C@@H]1NC(=O)[C@@H]2CSSC[C@H](NC(=O)[C@H](CCCNC(=N)N)NC(=O)[C@@H]3CSSC[C@H](NC1=O)C(=O)N[C@@H](CCCNC(=N)N)C(=O)N[C@@H](CCCNC(=N)N)C(=O)NCC(=O)N[C@@H](C(C)C)C(=O)N3)C(=O)N[C@@H](CC(C)C)C(=O)N[C@H]1CSSC[C@H](NC(=O)[C@H](C(C)C)NC(=O)CNC(=O)[C@H](CCCNC(=N)N)NC(=O)[C@H](CCCNC(=N)N)NC1=O)C(=O)N[C@@H](CCCNC(=N)N)C(=O)N2 (cyclo(CLCRRGVCRCLCRRGVCR); disulfide 1-10, 3-8, 12-17)",Active,36,Active,Dose-dependent effect,Active,Active,inactive,Active,–,inactive,Active,Active,Active,inactive,Active,inactive,Active,inactive,Active,6.2,Activity [21]: Non-toxic; FC (Candida albicans [22]): >3; MMC (Candida albicans [23]): 1 µg/mL; Activity [24]: 6.2 µg/mL; MMC (Staphylococcus aureus [25]): 1 µg/mL; inhibition [26]: Active; Activity [28]: Non-toxic; MMC (Escherichia coli [29]): 2 µg/mL
